In ChEMBL document CHEMBL3632558, “Synthesis, antimycobacterial and antibacterial activity of l-[(1R,2S)-2-fluorocyclopropyl]naphthyridone derivatives containing an oxime-functionalized pyrrolidine moiety” (2015):
Values after ≈ are worked out from the molar mass of the structure shown.

What was measured:
Format in all cases: functional
[1] = tested on: Enterococcus faecalis; test: Antibacterial activity against Enterococcus faecalis 14-2 after 18 to 24 hrs
Method in brief: (§1)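 MIC by standard NCCLS reference procedure (M100-S11); lowest concentration of compound inhibiting visible bacterial growth after incubation at 35 °C for 18–24 h, read as complete inhibition of growth. Ciprofloxacin, levofloxacin and moxifloxacin run alongside as reference agents.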

[2] = tested on: Enterococcus faecium; test: Antibacterial activity against Enterococcus faecium 14-1 after 18 to 24 hrs; method in brief: as §1
[3] = tested on: Enterococcus faecium; test: Antibacterial activity against Enterococcus faecium 14-2 after 18 to 24 hrs; method in brief: as §1
[4] = tested on: Enterococcus faecium; test: Antibacterial activity against Enterococcus faecium 14-5 after 18 to 24 hrs; method in brief: as §1
[5] = tested on: Enterococcus faecium; test: Antibacterial activity against Enterococcus faecium 14-6 after 18 to 24 hrs; method in brief: as §1
[6] = tested on: Mycobacterium tuberculosis; test: Antimycobacterial activity against Mycobacterium tuberculosis H37Rv ATCC 27294 by alamar blue assay
Method in brief: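 Microplate Alamar Blue Assay; MIC is the lowest concentration giving ≥90% reduction in fluorescence relative to the mean of replicate bacterium-only controls. MDR strain 6133 is resistant to isoniazid and rifampicin.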

[7] = tested on: Escherichia coli; test: Antibacterial activity against Escherichia coli ATCC 25922 after 18 to 24 hrs; method in brief: as §1
[8] = tested on: Escherichia coli; test: Antibacterial activity against ESBL-positive Escherichia coli 14-1 after 18 to 24 hrs; method in brief: as §1
[9] = tested on: Escherichia coli; test: Antibacterial activity against ESBL-positive Escherichia coli 14-2 after 18 to 24 hrs; method in brief: as §1
[10] = tested on: Escherichia coli; test: Antibacterial activity against Escherichia coli 14-1 after 18 to 24 hrs; method in brief: as §1
[11] = tested on: Escherichia coli; test: Antibacterial activity against Escherichia coli 14-2 after 18 to 24 hrs; method in brief: as §1
[12] = tested on: Klebsiella pneumoniae; test: Antibacterial activity against ESBL-positive Klebsiella pneumoniae 14-17 after 18 to 24 hrs; method in brief: as §1
[13] = tested on: Klebsiella pneumoniae; test: Antibacterial activity against ESBL-positive Klebsiella pneumoniae 14-18 after 18 to 24 hrs; method in brief: as §1
[14] = tested on: Klebsiella pneumoniae; test: Antibacterial activity against ESBL-positive Klebsiella pneumoniae 14-19 after 18 to 24 hrs; method in brief: as §1
[15] = tested on: Klebsiella pneumoniae; test: Antibacterial activity against Klebsiella pneumoniae 14-1 after 18 to 24 hrs; method in brief: as §1
[16] = tested on: Klebsiella pneumoniae; test: Antibacterial activity against Klebsiella pneumoniae 14-2 after 18 to 24 hrs; method in brief: as §1
[17] = tested on: Klebsiella pneumoniae; test: Antibacterial activity against Klebsiella pneumoniae 14-3 after 18 to 24 hrs; method in brief: as §1
[18] = tested on: Klebsiella pneumoniae; test: Antibacterial activity against Klebsiella pneumoniae 14-4 after 18 to 24 hrs; method in brief: as §1
[19] = tested on: Pseudomonas aeruginosa; test: Antibacterial activity against Pseudomonas aeruginosa ATCC 27853 after 18 to 24 hrs; method in brief: as §1
[20] = tested on: Pseudomonas aeruginosa; test: Antibacterial activity against Pseudomonas aeruginosa 14-9 after 18 to 24 hrs; method in brief: as §1
[21] = tested on: Pseudomonas aeruginosa; test: Antibacterial activity against Pseudomonas aeruginosa 14-14 after 18 to 24 hrs; method in brief: as §1
[22] = tested on: Pseudomonas aeruginosa; test: Antibacterial activity against Pseudomonas aeruginosa 14-15 after 18 to 24 hrs; method in brief: as §1
[23] = tested on: Pseudomonas aeruginosa; test: Antibacterial activity against Pseudomonas aeruginosa 14-16 after 18 to 24 hrs; method in brief: as §1
[24] = tested on: Pseudomonas aeruginosa; test: Antibacterial activity against Pseudomonas aeruginosa 14-19 after 18 to 24 hrs; method in brief: as §1
[25] = tested on: Staphylococcus aureus; test: Antibacterial activity against Staphylococcus aureus CMCC 26003 after 18 to 24 hrs; method in brief: as §1
[26] = tested on: Staphylococcus aureus; test: Antibacterial activity against methicillin-sensitive Staphylococcus aureus 14-1 after 18 to 24 hrs; method in brief: as §1
[27] = tested on: Staphylococcus aureus; test: Antibacterial activity against methicillin-sensitive Staphylococcus aureus 14-2 after 18 to 24 hrs; method in brief: as §1
[28] = tested on: Staphylococcus aureus; test: Antibacterial activity against methicillin-sensitive Staphylococcus aureus 14-3 after 18 to 24 hrs; method in brief: as §1
[29] = tested on: Staphylococcus aureus; test: Antibacterial activity against methicillin-sensitive Staphylococcus aureus 14-4 after 18 to 24 hrs; method in brief: as §1
[30] = tested on: Staphylococcus aureus; test: Antibacterial activity against methicillin-resistant Staphylococcus aureus 14-4 after 18 to 24 hrs
[31] = tested on: Staphylococcus aureus; test: Antibacterial activity against methicillin-resistant Staphylococcus aureus 14-5 after 18 to 24 hrs
[32] = tested on: Staphylococcus epidermidis; test: Antibacterial activity against methicillin-sensitive Staphylococcus epidermidis 14-2 after 18 to 24 hrs; method in brief: as §1
[33] = tested on: Staphylococcus epidermidis; test: Antibacterial activity against methicillin-resistant Staphylococcus epidermidis 14-21 after 18 to 24 hrs
[34] = tested on: Staphylococcus epidermidis; test: Antibacterial activity against methicillin-resistant Staphylococcus epidermidis 14-22 after 18 to 24 hrs
[35] = tested on: Staphylococcus epidermidis; test: Antibacterial activity against methicillin-resistant Staphylococcus epidermidis 14-37 after 18 to 24 hrs
[36] = tested on: Staphylococcus epidermidis; test: Antibacterial activity against methicillin-resistant Staphylococcus epidermidis 14-39 after 18 to 24 hrs
[37] = tested on: Streptococcus pneumoniae; test: Antibacterial activity against Streptococcus pneumoniae ATCC 19615 after 18 to 24 hrs; method in brief: as §1
[38] = tested on: Enterococcus faecalis; test: Antibacterial activity against Enterococcus faecalis 14-1 after 18 to 24 hrs; method in brief: as §1

Row | SMILES | MIC [1] [mg/L] | MIC [2] [mg/L] | MIC [4] [mg/L] | MIC [5] [mg/L] | MIC90 [6] [mg/L] | MIC [7] [mg/L] | MIC [12] [mg/L] | MIC [13] [mg/L] | MIC [14] [mg/L] | MIC [15] [mg/L] | MIC [16] [mg/L] | MIC [17] [mg/L] | MIC [18] [mg/L] | MIC [27] [mg/L] | MIC [29] [mg/L] | MIC [30] [mg/L] | MIC [32] [mg/L] | MIC [33] [mg/L] | MIC [34] [mg/L] | MIC [35] [mg/L] | also measured
1 | NCC1CN(c2nc3c(cc2F)c(=O)c(C(=O)O)cn3[C@@H]2C[C@@H]2F)C/C1=N\OCc1ccc(F)cc1 (some centres undefined) | < 0.008 | 1 (≈ 1.99 µM) | 8 (≈ 16 µM) | 8 (≈ 16 µM) | < 0.25 | < 0.008 | 8 (≈ 16 µM) | 16 (≈ 31.9 µM) | 64 (≈ 128 µM) | 64 (≈ 128 µM) | > 128 | 64 (≈ 128 µM) | 128 (≈ 255 µM) | < 0.008 | < 0.008 | 32 (≈ 63.8 µM) | 64 (≈ 128 µM) | 8 (≈ 16 µM) | 8 (≈ 16 µM) | 8 (≈ 16 µM) | MIC [3]: 2 mg/L (≈ 3.99 µM); MIC [8]: 8 mg/L (≈ 16 µM); MIC [9]: 64 mg/L (≈ 128 µM); MIC [10]: 64 mg/L (≈ 128 µM); MIC [11]: 64 mg/L (≈ 128 µM); MIC [19]: 4 mg/L (≈ 7.98 µM); MIC [20]: 8 mg/L (≈ 16 µM); MIC [21]: 16 mg/L (≈ 31.9 µM); MIC [22]: 16 mg/L (≈ 31.9 µM); MIC [23]: 16 mg/L (≈ 31.9 µM); MIC [24]: 16 mg/L (≈ 31.9 µM); MIC [25]: < 0.008 mg/L; MIC [26]: 4 mg/L (≈ 7.98 µM); MIC [28]: < 0.008 mg/L; MIC [31]: 16 mg/L (≈ 31.9 µM); MIC [36]: 16 mg/L (≈ 31.9 µM); MIC [37]: 0.03 mg/L (≈ 0.0598 µM); MIC [38]: 64 mg/L (≈ 128 µM)
2 | NCC1CN(c2nc3c(cc2F)c(=O)c(C(=O)O)cn3[C@@H]2C[C@@H]2F)C/C1=N\OCc1ccc(Cl)cc1 (some centres undefined) | 0.125 (≈ 0.241 µM) | 2 (≈ 3.86 µM) | 4 (≈ 7.72 µM) | 8 (≈ 15.4 µM) | 0.342 (≈ 0.66 µM) | 0.125 (≈ 0.241 µM) | 8 (≈ 15.4 µM) | 8 (≈ 15.4 µM) | 64 (≈ 124 µM) | 128 (≈ 247 µM) | 128 (≈ 247 µM) | 64 (≈ 124 µM) | 128 (≈ 247 µM) | < 0.008 | 0.03 (≈ 0.0579 µM) | 16 (≈ 30.9 µM) | 16 (≈ 30.9 µM) | 4 (≈ 7.72 µM) | 4 (≈ 7.72 µM) | 8 (≈ 15.4 µM) | MIC [3]: 2 mg/L (≈ 3.86 µM); MIC [8]: 4 mg/L (≈ 7.72 µM); MIC [9]: 32 mg/L (≈ 61.8 µM); MIC [10]: 32 mg/L (≈ 61.8 µM); MIC [11]: 32 mg/L (≈ 61.8 µM); MIC [19]: 4 mg/L (≈ 7.72 µM); MIC [20]: 4 mg/L (≈ 7.72 µM); MIC [21]: 8 mg/L (≈ 15.4 µM); MIC [22]: 8 mg/L (≈ 15.4 µM); MIC [23]: 8 mg/L (≈ 15.4 µM); MIC [24]: 8 mg/L (≈ 15.4 µM); MIC [25]: < 0.008 mg/L; MIC [26]: 2 mg/L (≈ 3.86 µM); MIC [28]: 0.015 mg/L (≈ 0.029 µM); MIC [31]: 32 mg/L (≈ 61.8 µM); MIC [36]: 8 mg/L (≈ 15.4 µM); MIC [37]: 0.015 mg/L (≈ 0.029 µM); MIC [38]: 32 mg/L (≈ 61.8 µM)
3 | NCC1CN(c2nc3c(cc2F)c(=O)c(C(=O)O)cn3[C@@H]2C[C@@H]2F)C/C1=N\OCc1ccccc1 (some centres undefined) | – | – | – | – | 0.5 (≈ 1.03 µM) | – | – | – | – | – | – | – | – | – | – | – | – | – | – | – | –
4 | O=C(O)c1cn(C2CC2)c2cc(N3CCNCC3)c(F)cc2c1=O [CIPROFLOXACIN] | 1 (≈ 3.02 µM) | 64 (≈ 193 µM) | 128 (≈ 386 µM) | > 128 | – | < 0.008 | 4 (≈ 12.1 µM) | 0.25 (≈ 0.754 µM) | 64 (≈ 193 µM) | 32 (≈ 96.6 µM) | 16 (≈ 48.3 µM) | 128 (≈ 386 µM) | 32 (≈ 96.6 µM) | 0.25 (≈ 0.754 µM) | 0.5 (≈ 1.51 µM) | > 128 | > 128 | 64 (≈ 193 µM) | 128 (≈ 386 µM) | 128 (≈ 386 µM) | MIC [36]: 128 mg/L (≈ 386 µM); MIC [37]: 2 mg/L (≈ 6.04 µM); MIC [38]: 128 mg/L (≈ 386 µM)
